Hits are enriched below; roughly 2.5% of the tested compounds scored in any of these assays.
NPY-Y2 antag: NPY-Y2 receptor antagonists, primary screen, cell-based; Neuropeptide Y receptor type 2 (Homo sapiens), P49146; NPY-Y2 expressing cells, antagonist mode; inhibition, % at 2.7 µM; actives 0.99% (n = 140,000); AID 793, 2007; in the data active = inhibition above about 17%;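 note: 0% = vehicle with agonist challenge and 100% = reference antagonist with challenge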
Target sequence (P49146 whole entry, looked up): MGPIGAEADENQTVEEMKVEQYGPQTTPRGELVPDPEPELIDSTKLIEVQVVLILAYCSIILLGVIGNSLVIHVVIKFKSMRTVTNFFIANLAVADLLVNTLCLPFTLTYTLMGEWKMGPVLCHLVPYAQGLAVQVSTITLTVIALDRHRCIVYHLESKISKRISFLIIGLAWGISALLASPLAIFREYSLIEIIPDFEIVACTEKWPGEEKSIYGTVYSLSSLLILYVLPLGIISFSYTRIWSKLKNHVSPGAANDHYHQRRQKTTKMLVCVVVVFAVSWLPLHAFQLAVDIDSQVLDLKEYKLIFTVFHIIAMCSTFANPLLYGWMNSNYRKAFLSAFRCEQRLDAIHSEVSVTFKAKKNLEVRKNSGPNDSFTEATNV
NPY2 pot ag: NPY-Y2 potentiators or agonists, primary screen, cell-based | Neuropeptide Y receptor type 2 (Homo sapiens), P49146 | cells expressing NPY-Y2, potentiator/agonist read-out | activation, % at 3.6 µM | actives 0.45% (n = 220,000) | AID 1359, 2008; in the data active = activation above about 27%;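 note: cells stimulated with NPY near EC25 plus isoproterenol at EC100; 0% = vehicle plus submaximal agonist and 100% = vehicle plus saturating agonist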
Insulin prom inh: inhibitors of insulin promoter-driven GFP, primary screen, imaging, TRM-6 cells, eGFP reporter, cell count; reporter expression induced with tamoxifen; inhibition, % at 2 µM; actives 0.9% (n = 130,000);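 active = inhibition above the mean plus 3 SD, with well images judged a real hit on visual review, cut at about 60% in these data, passing the limit was not always enough; inconclusive = inhibition over the cutoff but images rejected on review; inactive = inhibition not above the cutoff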
NPY-Y1 antag: NPY-Y1 receptor antagonists, primary screen, cell-based; Neuropeptide Y receptor type 1 (Homo sapiens), P25929; HEK293-CNG Y1 cells, membrane potential fluorescence; NPY at EC95, then isoproterenol; inhibition, % at 3.6 µM; actives 1% (n = 200,000);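 active = inhibition above the campaign mean inhibition of all tested compounds plus 3 SD, cut at about 20% in these data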;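 note: 0% = DMSO wells given NPY plus isoproterenol and 100% = isoproterenol alone without NPY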
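Assay system: HEK293 Y1/CNG channel cell line; Doses: single compound dose of 3.6 µM, 0.4% DMSO; Timing: dye 3 h, compound 60 min room temperature, stimulation 45 min; Technique: Membrane-potential fluorescent dye readout; Measure: % inhibition of NPY effect.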
Ins promoter up: insulin promoter activators in MIN6 cells, imaging, high-content screening, mouse beta cells; AID 1625, 2009; actives 0.3% (n = 190,000); z-score at 5 µM; MIN6 insulin promoter-GFP reporter; hits give high values;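 active = z-score above 3 at 5 µM with at least 500 cells counted in the well; inconclusive = wells under 500 cells, flagged as cytotoxic or low count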
NPY1 pot ag: NPY-Y1 receptor potentiators or agonists, primary screen, cell-based; Neuropeptide Y receptor type 1 (Homo sapiens), P25929; NPY-Y1 expressing cells, potentiator/agonist activation; activation, % at 3.6 µM; actives 0.37% (n = 220,000); in the data active = activation above about 33%, passing the limit was not always enough;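 note: cells stimulated with NPY at EC10 then isoproterenol at EC100; 0% = low agonist plus stimulus and 100% = saturating agonist plus stimulus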
The depositor's hits bear a star; u = inconclusive; x = no result given.

SMILES	NPY-Y2 antag	NPY2 pot ag	Insulin prom inh	NPY-Y1 antag	Ins promoter up	NPY1 pot ag
CC(C)(C)n1nnnc1C(c1cccnc1)N1CCN(c2ccccc2)CC1 (configuration not stated)	9	-1	19	2	0.02	29
CCOc1ccc(-c2nnc(SCc3nnc(-c4ccccc4)o3)n2-c2ccccc2F)cc1	19*	-13	x	26*	-0.44	-23
COc1ccc(F)cc1S(=O)(=O)N1CCC(C(N)=O)CC1	1	-5	-13	2	-0.19	4
S=C1NC2=C(CCC/C2=C\c2ccccc2)C(c2ccccc2)N1 (configuration not stated)	3	-4	10	-3	-0.27	7
O=C(CN1CCCCC1)Nc1ccccc1-c1ccccc1	6	-4	-11	7	1.6	-8
Cc1nn(C)c(C)c1NC(=O)c1ccnn1C	2	-4	72*	-2	0.55	0
O=C(Nc1ncc2c(n1)-c1ccccc1CC2)c1cccc(Cl)c1	25*	-31	x	34*	x	-43
Cc1c(C(c2ccc(O)cc2)c2c(C)n(C)n(-c3ccccc3)c2=O)c(=O)n(-c2ccccc2)n1C	x	5	0	-1	x	4
O=C(NCc1ccco1)/C(=C/c1cccnc1)NC(=O)c1ccco1	1	0	-4	2	x	1
O=C(c1cccs1)N1CCC(c2ccccc2)C1 (configuration not stated)	3	-19	79*	2	0.68	-20
Cc1ccc(N=Nc2c(N)nn3c(C)cc(C)nc23)cc1	3	10	82*	2	x	0
Cc1ccc(NC(=S)c2nc3ccccc3[nH]2)cc1	2	-10	81*	-1	-1.1	-16
CCOc1ccc2c(c1)sc(N)[n+]2Cc1cc(C)cc2cccnc12	42*	-13	x	52*	-1.3	-69
O=C(O)c1ccccc1N=Cc1c(O)n(-c2nccs2)c(=O)c2ccccc12	x	36	x	x	-0.68	38
O=C(NCc1ccco1)c1cc2ccc(O)cc2oc1=O	5	12	92*	-5	0.13	-3
O=C(Nc1ccccc1Cl)c1ccc(-c2ccccn2)s1	x	-34	x	x	-1.2	-10
CCCC(=O)n1nc(-c2cccnc2)nc1N	-1	12	94*	2	0.16	3
Cc1ccc(C(C(=O)NC2CCCCC2)N(Cc2ccco2)C(=O)C2COc3ccccc3O2)o1 (configuration not stated)	20*	4	-43	28*	0.54	5
NC(=O)c1cccc(S(=O)(=O)N2CCCCC2)c1	1	7	-25	0	-0.47	5
COc1ccc(N2CCN(C(=O)C3CCN(S(=O)(=O)c4ccc(F)cc4)CC3)CC2)cc1	x	14	x	1	-0.22	16
CCOc1ccc(N(C(=O)CNC(=O)c2cccs2)C(C(=O)NCC2CCCO2)c2ccc(OC)c(OC)c2)cc1 (configuration not stated)	x	3	5	3	0.43	-1
CCSc1nc2ccccc2n1C(=O)c1ccc(S(=O)(=O)N2CCCCC2)cc1	-1	-22	82*	2	x	-2
CCC(=O)N(CCC(c1ccc(C)cc1)c1ccco1)Cc1ccco1 (configuration not stated)	x	-4	x	x	0.04	-10
CCCn1nnc(NC(=O)COc2ccc(C3CCCCC3)cc2)n1	5	10	100*	4	-0.16	10
O=C(CN1C(=O)S/C(=C/c2cccnc2)C1=O)N1CCOCC1	5	2	71*	-5	-0.03	5
SMILES	NPY-Y2 antag	NPY2 pot ag	Insulin prom inh	NPY-Y1 antag	Ins promoter up	NPY1 pot ag
COc1cc(/C=N/NC(=O)C(Cc2c[nH]c3ccccc23)NC(=O)OCC(C)C)cc([N+](=O)[O-])c1O (configuration not stated)	-2	0	0	7	0.38	-6
CCCN1C(=O)/C(=C/c2c(NCCCOCC)nc3c(C)cccn3c2=O)SC1=S	-1	-2	-27	-5	5.7*	-20
CCc1cc2c(=O)c(-c3nc4ccccc4[nH]3)coc2c(CN2CCCCC2)c1O	x	-5	x	x	-0.24	3
C(=N\Nc1ncnc2ccccc12)/c1ccccc1	x	12	78*	-5	-0.95	-2
Clc1ccc(-n2cc(COCc3ccccc3)nn2)cc1	x	-23	26	8	-0.78	-28
COc1ccc(N2CCN(CC(=O)Nc3cccc(S(=O)(=O)N4CCOCC4)c3)CC2)cc1	1	6	-178	-3	0.09	2
CCN(CC)S(=O)(=O)c1cccc(-c2nnc(SCCOc3ccccc3C)o2)c1	26*	-13	x	20*	-0.88	-38
CC(C)(C)NCC(O)COc1ccc(Br)cc1 (configuration not stated)	x	97*	41	-11	0.69	108*
CC(=O)c1cc(C#N)c(SCC(=O)OC(C)C)nc1C	2	-5	93*	2	0.15	-22
CCCCc1nnc(NC(=O)CSc2nc(=O)cc(N)n2-c2cccc(C)c2)s1	2	4	3	5	x	-17
Cn1cc(-c2nc3ccccc3[nH]2)c2ccccc21	4	-19	100*	7	0.8	-33
CC(=O)NC(C)C(=O)OCC(=O)Nc1ccc(Br)cc1 (configuration not stated)	1	-3	89*	-3	1.8	10
CCc1nc2sc(C#N)c(N)c2c2c1CCCC2	57*	-20	62	49*	x	-76
CN(C)Cc1cccc([N+](=O)[O-])c1O	x	1	x	x	0.07	14
CC(N=C(NC#N)Nc1ccncc1)C(C)(C)C (configuration not stated)	-1	15	5	-2	x	13
O=C(CN1CC(c2ccccc2)CC1=O)N/N=C/c1cc(Br)ccc1O (configuration not stated)	1	16	-3	3	0.3	8
COC(=O)c1ccc(-n2c(C)nc(=O)c(-c3ccccc3)c2C)cc1	1	-16	72*	1	0.66	13
CNC(=O)c1sc(-c2ccccc2)nc1C	-1	-2	-14	-6	0.78	12
C=CCN(C)NC(=S)Nc1ccccc1	2	1	4	1	-0.14	12

Screening results as filed in PubChem BioAssay.
